Test results: ChEMBL document CHEMBL1240491, “In vitro anticancer screening and radiosensitizing evaluation of some new quinolines and pyrimido[4,5-b]quinolines bearing a sulfonamide moiety” (Eur J Med Chem, 2010)

Legend:
[1] = test system: MCF7; test: Anticancer activity against human MCF7 cells assessed as survival fraction at 10 uM after 48 hrs by SRB assay; format: functional
Summary of the method: (§1)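 Unirradiated MCF7 monolayers attached for 24 h after plating at 10⁴ cells/well, then exposed to a range of compound concentrations (dissolved in DMSO) with replicate wells per concentration. Incubated 48 h at 37 °C under 5% CO₂. Sulforhodamine B assay: fixation, 30 min 0.4% SRB/1% acetic acid, four acid washes, Tris-EDTA elution, colorimetric reading. Surviving fraction given as mean ± standard error.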

[2] = test system: MCF7; test: Anticancer activity against human MCF7 cells assessed as survival fraction at 50 uM after 48 hrs by SRB assay; format: functional; summary of the method: as §1
[3] = test system: MCF7; test: Anticancer activity against human MCF7 cells assessed as survival fraction at 25 uM after 48 hrs by SRB assay; format: functional; summary of the method: as §1
[4] = test system: MCF7; test: Anticancer activity against human MCF7 cells assessed as survival fraction after 48 hrs by SRB assay; format: functional, cell-based; details: MCF7, 48 h; summary of the method: as §1
[5] = test system: MCF7; test: Anticancer activity against human MCF7 cells assessed as survival fraction at 100 uM after 48 hrs by SRB assay; format: functional; summary of the method: as §1
[6] = test system: MCF7; test: Anticancer activity against 8 Gy irradiated human MCF7 cells assessed as survival fraction at 100 uM after 48 hrs by SRB assay; format: functional
Summary of the method: (§2)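 MCF7 cells seeded at 10⁴ cells/well for 24 h, then given test compound (DMSO solution; 10, 25, 50 or 100 in the concentration series) plus a single 8 Gy γ-irradiation. Incubated 48 h, 37 °C, 5% CO₂. SRB readout: fix, stain 30 min with 0.4% SRB in 1% acetic acid, wash, solubilize in Tris-EDTA, read on ELISA reader. Surviving fraction is the mean of three values ± SE.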

[7] = test system: MCF7; test: Anticancer activity against 8 Gy irradiated human MCF7 cells assessed as survival fraction at 25 uM after 48 hrs by SRB assay; format: functional; summary of the method: as §2
[8] = test system: MCF7; test: Anticancer activity against 8 Gy irradiated human MCF7 cells assessed as survival fraction at 10 uM after 48 hrs by SRB assay; format: functional; summary of the method: as §2
[9] = test system: MCF7; test: Anticancer activity against 8 Gy irradiated human MCF7 cells assessed as survival fraction after 48 hrs by SRB assay; format: functional, cell-based; details: MCF7, light or radiation study; summary of the method: as §2
[10] = test system: MCF7; test: Anticancer activity against 8 Gy irradiated human MCF7 cells assessed as survival fraction at 50 uM after 48 hrs by SRB assay; format: functional; summary of the method: as §2

Compound	Activity [1]	Activity [2]	Activity [3]	IC50 [4]	Activity [5]	Activity [6]	Activity [7]	Activity [8]	IC50 [9]	Activity [10]
CC1(C)CC(=O)C2=C(C1)N(c1ccc(S(N)(=O)=O)cc1)C(N)=C(C1=NCCN1)C2c1ccc(Cl)cc1 (stereo not drawn)	0.939	0.568	0.763	> 100 µM	0.621					
CC1(C)CC(=O)C2=C(C1)N(c1ccc(S(N)(=O)=O)cc1)c1ncnc(N=C=S)c1C2c1ccc(Cl)cc1 (stereo not drawn)	0.972	0.419	0.721	79.6 µM	0.515					
CC1(C)CC(=O)C2=C(C1)N(c1ccc(S(N)(=O)=O)cc1)c1nc[nH]c(=S)c1C2c1ccc(Cl)cc1 (stereo not drawn)	0.927	0.884	0.91	> 100 µM	0.814					
CC(=O)N(C(C)=O)C1=C(C#N)C(c2ccc(Cl)cc2)C2=C(CC(C)(C)CC2=O)N1c1ccc(S(N)(=O)=O)cc1 (stereo not drawn)	0.895	0.504	0.773	72.1 µM	0.414					
CCNC(=S)NC1=C(C#N)C(c2ccc(Cl)cc2)C2=C(CC(C)(C)CC2=O)N1c1ccc(S(N)(=O)=O)cc1 (stereo not drawn)	0.916	0.594	0.837	99.6 µM	0.561					
CC1(C)CC(=O)C2=C(C1)N(c1ccc(S(N)(=O)=O)cc1)c1nc[nH]c(=O)c1C2c1ccc(Cl)cc1 (stereo not drawn)	0.891	0.499	0.676	76.8 µM	0.468					
CC1(C)CC(=O)C2=C(C1)N(c1ccc(S(N)(=O)=O)cc1)c1nc(CC#N)[nH]c(=O)c1C2c1ccc(Cl)cc1 (stereo not drawn)	0.971	0.774	0.901	> 100 µM	0.525					
CCO/C=N/C1=C(C#N)C(c2ccc(Cl)cc2)C2=C(CC(C)(C)CC2=O)N1c1ccc(S(N)(=O)=O)cc1 (stereo not drawn)	0.803	0.498	0.551	97.2 µM	0.607					
CC1(C)CC(=O)C2=C(C1)N(c1ccc(S(N)(=O)=O)cc1)c1ncnc(Cl)c1C2c1ccc(Cl)cc1 (stereo not drawn)	0.843	0.476	0.696	86.5 µM	0.546					
CC1(C)CC(=O)C2=C(C1)N(c1ccc(S(N)(=O)=O)cc1)C(NC(=O)CCl)=C(C#N)C2c1ccc(Cl)cc1 (stereo not drawn)	0.986	0.523	0.736	84.3 µM	0.502					
CCOC(=O)Cn1cnc2c(c1=O)C(c1ccc(Cl)cc1)C1=C(CC(C)(C)CC1=O)N2c1ccc(S(N)(=O)=O)cc1 (stereo not drawn)	0.954	0.653	0.88	> 100 µM	0.563					
CC1(C)CC(=O)C2=C(C1)N(c1ccc(S(N)(=O)=O)cc1)C(N)=C(C#N)C2c1ccc(Cl)cc1 (stereo not drawn)	0.915	0.429	0.612	72.9 µM	0.484					
CC1(C)CC(=O)C2=C(C1)N(c1ccc(S(N)(=O)=O)cc1)c1ncnc(N)c1C2c1ccc(Cl)cc1 (stereo not drawn)	0.886	0.495	0.612	96.6 µM	0.602					
CC1(C)CC(=O)C2=C(C1)N(c1ccc(S(N)(=O)=O)cc1)c1nc(CCl)[nH]c(=O)c1C2c1ccc(Cl)cc1 (stereo not drawn)	0.914	0.731	0.775	> 100 µM	0.625					
CC1(C)CC(=O)C2=C(C1)N(c1ccc(S(N)(=O)=O)cc1)C(N)=C(C(N)=O)C2c1ccc(Cl)cc1 (stereo not drawn)	0.922	0.445	0.662	71.9 µM	0.452	0.282	0.517	0.653	44.4 µM	0.281
CC1(C)CC(=O)C2=C(C1)N(c1ccc(S(N)(=O)=O)cc1)c1ncnc(NN)c1C2c1ccc(Cl)cc1 (stereo not drawn)	0.94	0.672	0.788	76 µM	0.358					
CC1(C)CC(=O)C2=C(C1)N(c1ccc(S(N)(=O)=O)cc1)C(N1C(=O)CCC1=O)=C(C#N)C2c1ccc(Cl)cc1 (stereo not drawn)	0.93	0.584	0.813	95.2 µM	0.549					
Cc1nc2c(c(=O)[nH]1)C(c1ccc(Cl)cc1)C1=C(CC(C)(C)CC1=O)N2c1ccc(S(N)(=O)=O)cc1 (stereo not drawn)	0.976	0.45	0.721	85.9 µM	0.557					
COc1cccc2c1C(=O)c1c(O)c3c(c(O)c1C2=O)C[C@@](O)(C(=O)CO)C[C@@H]3O[C@H]1C[C@H](N)[C@H](O)[C@H](C)O1 [DOXORUBICIN]	0.721	0.461			0.494					
CC(=O)CC(=O)NC1=C(C#N)C(c2ccc(Cl)cc2)C2=C(CC(C)(C)CC2=O)N1c1ccc(S(N)(=O)=O)cc1 (stereo not drawn)	0.897	0.648	0.82	> 100 µM	0.549					
CC(=O)NC1=C(C#N)C(c2ccc(Cl)cc2)C2=C(CC(C)(C)CC2=O)N1c1ccc(S(N)(=O)=O)cc1 (stereo not drawn)	0.948	0.446	0.779	64.5 µM	0.324	0.137	0.503	0.427	33.1 µM	0.31
